From ChEMBL document CHEMBL3243955, “A novel synthesis and biological activity of several 5-halo-5'-amino analogues of deoxyribopyrimidine nucleosides” (J Med Chem, 1978)
Active and inactive are the calls of the source. No cut-off for these calls is given here.

Experiments:
Human alphaherpesvirus 1 [1] = experiment: Antiviral activity against HSV1 CL101 infected in African green monkey Vero cells assessed as plaque forming unit at 400 uM after 40 hrs relative to control; assay type: functional; settings: Human alphaherpesvirus 1, CL101, Vero
In short: (§1)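 After 1 h adsorption at 37 °C, the inoculum was removed and cells washed with PBS. Compound was added in serum-supplemented medium and cultures incubated 40 h at 37 °C. Virus was released by one freeze–thaw and titrated by plaque assay on Vero cells. Percent inhibition was pfu relative to drug-free cultures.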

Vero [2] = experiment: (§2) Cytotoxicity against African green monkey Vero cells at 400 uM after 3 days by haemocytometry; assay type: cell-based; settings: chlorocebus sabaeus, vero, 72 h, 400 µM
In short: (§3)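 Uninfected Vero cells were seeded at 0.1 confluency in Dulbecco's medium with 10% fetal calf serum and incubated 1 day at 37 °C in 5% CO2. Compound was then added in growth medium. Duplicate flasks were harvested at once and then daily for 3 days by trypsin (0.125%)/EDTA (0.02%) for 15 min at 37 °C, dispersed, and stained with trypan blue. Cells were counted by haemocytometer.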

Vero [3] = experiment: Cytotoxicity against African green monkey Vero cells at 1600 uM after 3 days by haemocytometry; assay type: cell-based; settings: chlorocebus sabaeus, 72 h; in short: as §3
CCRF S-180 [4] = experiment: Cytotoxicity against mouse S180 cells at 400 uM after 18 to 42 hrs relative to control; assay type: functional
In short: (§4)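 Mouse sarcoma 180 suspension cultures in Fischer's medium with 10% horse serum, 37 °C, humidified 5% CO2 (generation time ~18 h). Compound was added to exponential-phase cells at ~2 × 10⁴ cells/mL. Increase in cell number was measured after 18 and 42 h. Percent inhibition was calculated relative to drug-free control.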

CCRF S-180 [5] = experiment: Cytotoxicity against mouse S180 cells at 1600 uM after 18 to 42 hrs relative to control; assay type: functional, cell-based; in short: as §4
[6] = as §2; assay type: cell-based; settings: chlorocebus sabaeus, Vero cells; read-out: INH; in short: as §3
[7] = Cytotoxicity against African green monkey Vero cells at 0.1 uM after 3 days by haemocytometry; assay type: cell-based; settings: chlorocebus sabaeus, read-out: INH; in short: as §3
Vero [8] = experiment: Cytotoxicity against African green monkey Vero cells at 0.01 uM after 3 days by haemocytometry; assay type: cell-based; settings: chlorocebus sabaeus, 72 h; in short: as §3
CCRF S-180 [9] = experiment: Cytotoxicity against mouse S180 cells at 0.1 uM after 18 to 42 hrs relative to control; assay type: functional; in short: as §4
CCRF S-180 [10] = experiment: Cytotoxicity against mouse S180 cells at 0.01 after 18 to 42 hrs relative to control; assay type: functional; in short: as §4
Human alphaherpesvirus 1 [11] = experiment: Antiviral activity against HSV1 CL101 infected in African green monkey Vero cells assessed as plaque forming unit at 200 uM after 40 hrs relative to control; assay type: functional; settings: Human alphaherpesvirus 1, CL101, Vero; in short: as §1
Vero [12] = experiment: Cytotoxicity against African green monkey Vero cells at 200 uM after 3 days by haemocytometry; assay type: cell-based; settings: chlorocebus sabaeus, 72 h
CCRF S-180 [13] = experiment: Cytotoxicity against mouse S180 cells at 200 uM after 18 to 42 hrs relative to control; assay type: functional, cell-based; in short: as §4
Human alphaherpesvirus 1 [14] = experiment: Antiviral activity against HSV1 CL101 infected in African green monkey Vero cells assessed as plaque forming unit at 1 uM after 40 hrs relative to control; assay type: functional, organism-based; in short: as §1
Vero [15] = experiment: Cytotoxicity against African green monkey Vero cells at 1 uM after 3 days by haemocytometry; assay type: cell-based; settings: chlorocebus sabaeus, 72 h; in short: as §3
CCRF S-180 [16] = experiment: Cytotoxicity against mouse S180 cells at 1 uM after 18 to 42 hrs relative to control; assay type: functional; in short: as §4
Human alphaherpesvirus 1 [17] = experiment: Antiviral activity against HSV1 CL101 infected in African green monkey Vero cells assessed as plaque forming unit at 50 uM after 40 hrs relative to control; assay type: functional; settings: Human alphaherpesvirus 1, CL101, Vero; in short: as §1
Vero [18] = experiment: (§5) Cytotoxicity against African green monkey Vero cells at 50 uM after 3 days by haemocytometry; assay type: cell-based; settings: chlorocebus sabaeus, vero, 72 h, 50 µM; in short: as §3
Vero [19] = experiment: Cytotoxicity against African green monkey Vero cells at 800 uM after 3 days by haemocytometry; assay type: cell-based; settings: chlorocebus sabaeus, 72 h; in short: as §3
[20] = as §5; assay type: cell-based; settings: chlorocebus sabaeus, Vero cells; read-out: INH; in short: as §3
CCRF S-180 [21] = experiment: Cytotoxicity against mouse S180 cells at 50 uM after 18 to 42 hrs relative to control; assay type: functional; in short: as §4

NC[C@H]1O[C@@H](n2cc(I)c(N)nc2=O)C[C@@H]1O
inhibition at 400 µM (Human alphaherpesvirus 1 [1]): 92.8% | Activity (Vero [2]): Non-toxic | Activity (Vero [3]): Non-toxic | inhibition (CCRF S-180 [4]): inactive | inhibition (CCRF S-180 [5]): inactive

O=c1[nH]c(=O)n([C@H]2C[C@H](O)[C@@H](CO)O2)cc1F [FLOXURIDINE]
inhibition at 400 µM (Human alphaherpesvirus 1 [1]): 84.3% | cytotoxicity at 72 h, 400 µM [6]: 100% | cytotoxicity at 72 h, 0.1 µM [7]: 100% | Activity (Vero [8]): Non-toxic | inhibition at 400 µM (CCRF S-180 [4]): 100% | inhibition at 0.1 µM (CCRF S-180 [9]): 100% | inhibition (INH) (CCRF S-180 [10]): 100%

NC[C@H]1O[C@@H](n2cc(Br)c(O)nc2=O)C[C@@H]1O
inhibition at 200 µM (Human alphaherpesvirus 1 [11]): 86.2% | Activity (Vero [12]): Non-toxic | inhibition (CCRF S-180 [13]): inactive

NC[C@H]1O[C@@H](n2cc(F)c(=O)[nH]c2=O)C[C@@H]1O
inhibition at 400 µM (Human alphaherpesvirus 1 [1]): 85.6% | inhibition (Human alphaherpesvirus 1 [14]): inactive | cytotoxicity at 72 h, 400 µM [6]: 100% | Activity (Vero [15]): Non-toxic | inhibition at 400 µM (CCRF S-180 [4]): 100% | inhibition at 1 µM (CCRF S-180 [16]): 100%

[N-]=[N+]=NC[C@H]1O[C@@H](n2cc(I)c(N)nc2=O)C[C@@H]1O
inhibition at 200 µM (Human alphaherpesvirus 1 [11]): 37.5% | Activity (Vero [12]): Non-toxic | inhibition (CCRF S-180 [13]): inactive

Nc1nc(=O)n([C@H]2C[C@H](O)[C@@H](CO)O2)cc1I [IBACITABINE]
inhibition at 50 µM (Human alphaherpesvirus 1 [17]): 99.5% | Activity (Vero [18]): Non-toxic | Activity (Vero [19]): Non-toxic

NC[C@H]1O[C@@H](n2cc(Cl)c(O)nc2=O)C[C@@H]1O
inhibition at 400 µM (Human alphaherpesvirus 1 [1]): 74.3% | Activity (Vero [2]): Non-toxic | inhibition (CCRF S-180 [4]): inactive

O=c1[nH]c(=O)n([C@H]2C[C@H](O)[C@@H](CO)O2)cc1I [IDOXURIDINE]
inhibition at 50 µM (Human alphaherpesvirus 1 [17]): 99.5% | cytotoxicity at 72 h, 50 µM [20]: 100% | inhibition at 50 µM (CCRF S-180 [21]): 100%

[N-]=[N+]=NC[C@H]1O[C@@H](n2cc(F)c(O)nc2=O)C[C@@H]1O
inhibition at 400 µM (Human alphaherpesvirus 1 [1]): 5% | cytotoxicity at 72 h, 400 µM [6]: 100% | inhibition at 400 µM (CCRF S-180 [4]): 100%
